Tests used:
Nrf2 = experiment: Neh2-luc SH-SY5Y cell-based reporter; settings: for Nrf2 activity in Neh2-luciferase reporter assay (library screen): IRSF SMART library screen
Method in brief: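 Luciferase reporter in SH-SY5Y cells carrying the Nrf2 Neh2 fusion (Neh2-luc). It is used to find agents that directly stabilize the Nrf2 transcription factor. Run as a screen of an approved and preclinical drug library, and as concentration-response testing of selected compounds. TBHQ was the reference Nrf2 activator.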

HIF-1α = experiment: ODD-luc SH-SY5Y cell reporter; assay type: cell-based; settings: SH-SY5Y cells
Method in brief: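 HIF-1α ODD-luciferase reporter in SH-SY5Y cells, run as concentration-response testing. The PHD inhibitor FG-4592 served as the HIF-activating control.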

Row | SMILES | Nrf2 activity in Neh2-luciferase reporter assay (library screen) (Nrf2) | Nrf2 (Neh2-luc) fold activation (Nrf2; SH-SY5Y cells, fold increase in luminescence relative to vehicle control) [fold] | HIF-1α (ODD-luc) fold activation (HIF-1α) [fold]
1 | O=C(CCCCCCC(=O)Nc1ccccc1)NO [SAHA] | Nrf2 hits |  | 
2 | CC1(C)CNc2ccccc21 [3,3-dimethylindoline (III)] |  | 1.8 | 
3 | CN1CCc2c(c3ccccc3n2Cc2ccc(C(=O)NO)cc2)C1 [tubastatin] | Nrf2 hits |  | 2.4
4 | O=C(/C=C/C#Cc1cccc(NS(=O)(=O)c2ccccc2)c1)NO [oxamflatin] | Nrf2 hits |  | 
5 | CC(=O)Nc1ccc(C(=O)Nc2ccccc2N)cc1 [tacedinaline] | inactive |  | 
6 | Nc1ccccc1NC(=O)c1ccc(CNC(=O)OCc2cccnc2)cc1 [entinostat] | completely inactive |  | 
7 | CC(/C=C/C(=O)NO)=C\[C@@H](C)C(=O)c1ccc(N(C)C)cc1 [TSA] | Nrf2 hits |  | 

Reference: publication PMC5955769 (ACS chemical neuroscience, 2018)
